# Laboratory results reported in ChEMBL document CHEMBL4513216, “Probing the Open Global Health Chemical Diversity Library for Multistage-Active Starting Points for Next-Generation Antimalarials” (ACS Infect Dis, 2020).
# Experiment: Toxicity liver stage against HepG2, at 10uM
# Format: cell-based
# Design: test concentration 10 uM, cell line HepG2-A16-CD81EGFP
# Details: human, HepG2-A16-CD81EGFP cells; read-out: INHIBITION
# Outline: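 Uninfected HepG2-A16-CD81EGFP cells, 3 × 10^3 per well, 1536-well, plated on prespotted compound at 10 μM final, parasite-free screening media added to match infected plates; puromycin 10 μM positive, DMSO 0.5% negative; run in parallel with 48 h PbLuc assay at 37 °C, 5% CO2; viability by CellTiter-Glo luminescence, normalized to controls.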
row,SMILES,cytotoxicity at 10 µM
1,CCS(=O)(=O)c1ccc2oc([C@H]3CCN(Cc4cccnc4)C3)nc2c1,19.7%
2,O=C1N(C2CCCCC2)C[C@H]2CN(C3CCC3)CCN12,6.44%
3,COC(=O)[C@@H]1Cc2ncn(C)c2CN1S(=O)(=O)c1cccs1,-6.25%
4,CN(C)C(=O)NC1COC2(CCN(C(=O)c3ccc(Cl)cc3)CC2)C1 (centres undefined),0.994%
5,COCC1c2nnn(CC3CC3)c2CCN1C(=O)c1ccncn1 (centres undefined),-132%
6,CC1=N[C@@]2(CC[C@@H]3CN(Cc4ccccc4F)C[C@@H]32)C(=O)N1C,3.76%
7,Cc1ccc(C(=O)N2CCC3(CC2)CC(c2ccccc2)C(=O)N3)o1 (centres undefined),11.1%
8,c1ccc(N2CCOCC3(CCCN(c4nccs4)C3)C2)nc1 (centres undefined),-104%
9,O=c1[nH]nc2nc(N3CCCC3)ccn12,-6.07%
10,CCNS(=O)(=O)c1cnccc1N1CCN(CCO)CC1,3.6%
11,O=c1c2cnc(N3CCCCC3)nc2ccn1-c1ccccc1,-10.1%
12,CN(C)S(=O)(=O)N1CC[C@@H]2CN(Cc3cnn(C)c3)C[C@@H]2C1,13.5%
13,Cc1ccc(Cn2cc(Br)c(NS(C)(=O)=O)n2)cc1,0.22%
14,CCCn1c(SCC(N)=O)nnc1-c1csc2c1CCCC2,-1.42%
15,Cc1nn(C)c2c(N(C)Cc3ccco3)nc(C3CC3)nc12,1.58%
16,CCn1ccc(NS(=O)(=O)c2cccc(COC)c2)n1,-5.41%
17,N#Cc1cn[nH]c1NCc1cc(I)cc(I)c1O,1.11%
18,CN1CCCC1c1ccnc2nccn12 (centres undefined),6.84%
19,CCC(O)Cn1nc(-c2ccc(C(=O)O)cc2)cc1-c1cccc(F)c1 (centres undefined),8.17%
20,Cc1ncc(CN2CCOC(c3ccc(-c4cc[nH]n4)cn3)C2)s1 (centres undefined),-16.5%
21,CN1CCC(c2cncc(-c3cccc(Cl)c3)n2)CC1,-20.8%

row,SMILES,cytotoxicity at 10 µM
1,O=C(c1ccccn1)N1CCC(c2nc(O)cc(-c3ccncc3)n2)C1 (centres undefined),-4.7%
2,Cc1ccccc1-c1cncc(C2CCN(Cc3ccccn3)CC2)n1,-22.2%
3,CC1CCN(S(=O)(=O)N2CCC(Oc3cnccn3)CC2)CC1,-2.76%
4,CN(C)Cc1ccnc(C2CCCN2Cc2cc3ccccc3s2)n1 (centres undefined),20.2%
5,O=C(Nc1cccnc1N1CCSCC1)c1cc2c(s1)CCCCC2,-3.25%
6,COCC(O)CN1CCC(NC(=O)c2ccccc2Cl)CC1 (centres undefined),-4.87%
7,O=C(Nc1cccc(N2CCCC2)c1)N[C@H](CCO)c1ccccc1,-4.52%
8,CN(Cc1cccs1)Cc1nnsc1Cl,-5.65%
9,CCc1noc(CNc2cc3c(cc2Cl)OCCCO3)n1,-1.98%
10,CS(=O)(=O)CCCNc1cccc(COC2CCCCC2)c1,9.5%
11,COc1ccccc1CNC(=O)C(C)N1CC(n2cc(C)cn2)C1 (centres undefined),6.15%
12,COc1ccc(-c2cnc(CN(CC(N)=O)C3CCCC3)o2)cc1,-7.95%
13,CCOC(=O)NC(CNC(=O)c1cn(C)cn1)CC(C)C (centres undefined),-5.35%
14,CC1CCCN(C(=O)Nc2cccc(CN3CCOC3=O)c2)C1 (centres undefined),18.3%
15,COCC(=O)NCCCn1nc2ccccn2c1=O,11.8%
16,NC(=O)c1ccc(CN2CCC(N3CCCCC3)CC2)cc1,-7.55%
17,[O-][S+](Cc1c(F)cccc1Cl)Cc1nnnn1C1CC1 (centres undefined),0.0902%
18,CN(C)S(=O)(=O)c1cccc(NC(=O)Cc2ccon2)c1,9.48%
19,CCOc1cc(C(=O)N2CC=C(c3ccc(O)cc3)CC2)ccn1,-4.89%
20,Cc1nc(C2CCCN(c3ncc(Br)cn3)C2)no1 (centres undefined),-0.598%
21,C[C@@H]1CN(C(=O)Nc2cccc(OC(F)F)c2)CC(C(N)=O)O1 (some centres undefined),5.52%

row,SMILES,cytotoxicity at 10 µM
1,Cc1noc(C)c1Cc1nc(N(C)C)no1,9.21%
2,Cc1cc(C(=O)Nc2nnn[nH]2)ccc1I,-2.08%
3,O=S(=O)(CCNCCn1cccn1)c1ccccc1,11.5%
4,CCCN(CCN(C)C)C(=O)Cc1cn2ccsc2n1,0.27%
5,Cc1noc(C)c1CN1CCN(C(=O)Cn2cncn2)CC1,-3.52%
6,Cc1nc(NC(=O)CN2CCc3c(nc(C(C)C)n3C)C2)sc1C,-9.52%
7,Cn1cc(CC2CCN(C(=O)NCc3cn4ccsc4n3)C2)cn1 (centres undefined),-5.57%
8,O=C(NCCn1cccc1)C1CCN(C2CCCCC2)CC1,-0.467%
9,Cc1nc2c(c(=O)n1C)CCN(Cc1cc3cc[nH]c3cn1)CC2,-9.56%
10,CCC[C@@H]1CN(Cc2ccccc2OC(F)(F)F)C[C@H]1NC(C)=O,5.5%
11,CC(=O)c1cccc(CN2CCCC23CCN(c2ccccn2)CC3)c1,-15.4%
12,CC(=O)NCCC1CCCCN1C(=O)c1cccc(CCC(C)(C)O)c1 (centres undefined),4.13%
13,O=C(c1nc(=O)[nH]c2ccccc12)N1CCCC2(CCNC2)C1 (centres undefined),-3.64%
14,CCCC1COCCN1Cc1ccc(C(=O)O)cc1 (centres undefined),-139%
15,Cc1noc(CN(C)C(=O)CCn2cnc3ccccc32)n1,10.1%
16,Cc1ccsc1CN(Cc1ccccn1)CC(O)CO (centres undefined),0.773%
17,N#Cc1ccnc(NCc2cc3n(n2)CCCN(C(=O)C2CCC2)C3)c1,-135%
18,CCOc1ccccc1CC(=O)N1CCCC(c2ncc[nH]2)C1 (centres undefined),-2.65%
19,CC(CC(F)(F)F)NCc1ccccc1-n1ccnc1 (centres undefined),3.15%
20,O=C1OCCN1CCNc1ncc2c(n1)CCN2c1ccccc1,-4.95%
21,CCn1ncnc1C1CC(=O)NCc2nc(N3CCOCC3)sc21 (centres undefined),3.94%

row,SMILES,cytotoxicity at 10 µM
1,Cc1c[nH]c(CN2CCOC(c3ccc(Cl)c(Cl)c3)C2)c(C)c1=O (centres undefined),17.7%
2,CC(=O)N[C@@H]1CN(Cc2ccccc2-n2cccn2)C[C@H]1C(C)C,8.67%
3,CN(C)C(=O)C1CCCN1C(=O)c1ccc(Cn2ccnc2)o1 (centres undefined),-0.304%
4,CC(C)(C)n1ccc(C(=O)N2CCCC(c3ncc[nH]3)C2)c1 (centres undefined),2.96%
5,Cc1ncc(C(=O)NCCOc2ccccc2F)c(C)n1,24.8%
6,O=C(c1cccnc1SC/C=C/c1ccccc1)N1CCOCC(O)C1 (centres undefined),-2.42%
7,O=C(NCCN1CCCCC1)c1ccn(-c2ccccc2)n1,7.53%
8,Cc1cnn(C2CCCN(C(=O)c3ccc(N4CCCC4)nc3)C2)c1 (centres undefined),-4.77%
9,CCc1ncncc1C(=O)N1CCCN(Cc2ccc(C#N)cc2)CC1,-2.91%
10,CCC(C)(C)NC(=O)CN1C=Nc2ccccc2S1(=O)=O,-4.47%
11,CC(C)c1nccn1C1CCCN(C(=O)CN(C)C2CC2)C1 (centres undefined),-4.3%
12,CCc1nc2n(n1)CC(NCc1nc(Cc3ccccc3)no1)CC2 (centres undefined),1.06%
13,O=C(c1ccc2c(c1)CCCC2)N1CCCC(n2cncn2)C1 (centres undefined),-8.51%
14,COc1ccc(CNC2CCC3(CCC(=O)N3)CC2)cc1 (centres undefined),3.59%
15,OC1CCCN(Cc2ccnc(-c3cccnc3)n2)C1 (centres undefined),14%
16,CCOCC1CN(CCOc2ccc(Cl)cc2)Cc2c1cnn2C (centres undefined),-109%
17,O=C([C@H]1CC[C@@H]2[C@@H](CCN2Cc2nccs2)O1)N1CCCCO1,6.85%
18,CN(C)c1ncnc2c1CCN(CC1CCOC1)CC2 (centres undefined),0.745%
19,Cc1ccc2c(c1)C1(CC2)CCN(CC(=O)O)CC1,0.806%
20,Cc1cccnc1N1CC2(CCN(Cc3cnn(C)c3)C2)C1,-5.99%
21,c1ccc(CN2CCc3ncnc(-c4ccsc4)c3CC2)nc1,3.91%
